Assay results reported in publication PMC12138108 (Acta Pharmaceutica Sinica. B, 2025).

Tests used:
[1] = tested on: HBV DNA replication in HepAD38 cells; assay: In vitro anti-HBV assay in HepAD38 cells; assay type: cell-based, Hepatitis B virus (HBV); settings: reduction of HBV DNA by 50% in HepAD38 cells, qPCR, 4 days incubation (Table 2)
Outline: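 HepAD38 cells were plated overnight, then exposed to serially diluted test compound without tetracycline for 4 days. Cytoplasmic HBV core DNA was extracted and quantified by real-time PCR. EC50 is relative to mock-treated controls, calculated by the Reed & Muench method.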

[2] = Cytotoxicity on HepAD38 cells by cytopathic effect; assay type: cell-based, Human; settings: human, HepAD38 cells, CC50, reduction of viability of HepAD38 cells by 50%, CPE method (Table 2)
Outline: (§1)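 HepAD38 cells (tetracycline-inducible HBV) were maintained in DMEM with 10% FBS, 1 µg/mL tetracycline and 400 µg/mL G-418. Cells were plated overnight, then given serial dilutions of test compound without tetracycline. Cytotoxicity was read by the cytopathic effect method. CC50 is the concentration cutting viability by 50%, calculated by the Reed & Muench method.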

[3] = target: HBV core protein (HBC) (Hepatitis B virus genotype D subtype ayw, UniProt P03146); assay: HBC degradation in HepAD38 cells by Western blot; assay type: cell-based; settings: for HBC degradation activity (Western blot): tet-, maximum non-toxic concentration, 72 h
[4] = tested on: HepAD38 cells; assay: Cytotoxicity on HepAD38 cells by cytopathic effect; assay type: cell-based, Human
Outline: as §1

[5] = tested on: 11 CpAMs-resistant mutant HBC (P25A, P25G, D29L, D29W, T33N, I105F, I105W, I105Y, T109A, V124W, V124F); assay: Degradation of CpAMs-resistant mutant HBC in transfected HepG2 cells; assay type: cell-based, Hepatitis B virus (HBV); settings: 18 h, HyT-S7 6, NVR 3-778 3, 3TC 1 μmol/L
Outline: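 HepG2 cells at about 80% confluence were transfected with 0.25 µg plasmid. The pCMV-HBC-derived plasmids carried P25A, P25G, D29A/D29L, D29W, T33N, I105F, I105W, I105Y or T109A; pHBV1.3-derived plasmids carried V124F/V124W. At 6 h post-transfection, medium was replaced with fresh medium or test compound (6 µmol/L) or comparators (1–3 µmol/L) for 18 h. Intracellular core protein was detected by Western blot against a GAPDH/β-actin loading control, with chemiluminescence read-out.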

[6] = Hepatitis B virus, HePAD38, 96 h

| Molecule | EC50 [1, 6] | CC50 [2] | HBC degradation activity (Western blot) [3] | further results |
| --- | --- | --- | --- | --- |
| CC(C)[C@@H]1CC[C@@H](C)C[C@H]1OCC(=O)NCCOCC(=O)NC1CCN(S(=O)(=O)c2cc(C(=O)Nc3cc(F)c(F)c(F)c3)ccc2F)CC1 [HyT-S14, 4-Fluoro-3-((4-(2-(2-(2-(((1R,2S,5R)-2-isopropyl-5-methylcyclohexyl)oxy)acetamido)ethoxy)acetamido)piperidin-1-yl)sulfonyl)-N-(3,4,5-trifluorophenyl)benzamide] | 0.29 µM | 11.6 µM | still retains some degradation activity |  |
| O=C(COCCNC(=O)C(c1ccccc1)c1ccccc1)NC1CCN(S(=O)(=O)c2cc(C(=O)Nc3cc(F)c(F)c(F)c3)ccc2F)CC1 [HyT-S10, 3-((4-(2-(2-(2,2-Diphenylacetamido)ethoxy)acetamido)piperidin-1-yl)sulfonyl)-4-fluoro-N-(3,4,5-trifluorophenyl)benzamide] | 0.26 µM | 20 µM | still retains some degradation activity |  |
| O=C(CC1c2ccccc2-c2ccccc21)NCCOCC(=O)NC1CCN(S(=O)(=O)c2cc(C(=O)Nc3cc(F)c(F)c(F)c3)ccc2F)CC1 [HyT-S11, 3-((4-(2-(2-(2-(9H-Fluoren-9-yl)acetamido)ethoxy)acetamido)piperidin-1-yl)sulfonyl)-4-fluoro-N-(3,4,5-trifluorophenyl)benzamide] | 0.21 µM | 34.6 µM | still retains some degradation activity |  |
| N^1-(Bicyclo[2.2.1]hept-2-en-1-ylmethyl)-N^6-(1-((2-fluoro-5-((3,4,5-trifluorophenyl)carbamoyl)phenyl)sulfonyl)piperidin-4-yl)adipamide [HyT-S12] |  |  |  | EC50 [1]: 0.22 µM; CC50 ([4]; reduction of viability of HepAD38 cells by 50%, CPE method (Table 2)): 28.8 µM |
| CC(C)(C)OC(=O)/N=C(\NCCC[C@H](NC(=O)OC(C)(C)C)C(=O)NCCOCC(=O)NC1CCN(S(=O)(=O)c2cc(C(=O)Nc3cc(F)c(F)c(F)c3)ccc2F)CC1)NC(=O)OC(C)(C)C [HyT-S15, 2-Methylpropan-2-yl {[(6E,11S)-18-({1-[(2-fluoro-5-{[(3,4,5-trifluorophenyl)amino]carbonyl}phenyl)dioxo-λ6-sulfanyl]hexahydropyridin-4-yl}amino)-2,2-dimethyl-11-({[(2-methylprop-2-yl)oxy]carbonyl}amino)-4,12,18-trioxo-3,16-dioxa-5,7,13-triazaoctadecan-6-ylidene]amino}methanoate] | 0.45 µM | 60 µM | still retains some degradation activity | maximum non-toxic concentration by CPE method ([4]; HepAD38 cells, concentration used in the degradation test): 20 µmol/L |
| CC(C)Cc1ccc([C@H](C)C(=O)NCCOCC(=O)NC2CCN(S(=O)(=O)c3cc(C(=O)Nc4cc(F)c(F)c(F)c4)ccc3F)CC2)cc1 [HyT-S13, (S)-4-Fluoro-3-((4-(2-(2-(2-(4-isobutylphenyl)propanamido)ethoxy)acetamido)piperidin-1-yl)sulfonyl)-N-(3,4,5-trifluorophenyl)benzamide] | 0.59 µM | 11.6 µM | still retains some degradation activity |  |
| Nc1ccn([C@@H]2CS[C@H](CO)O2)c(=O)n1 [3TC, lamivudine] |  |  |  | degradation of 11 mutant types of HBC [5]: neither NVR 3-778 nor 3TC showed any degradation effect |
| NCCOCC(=O)NC1CCN(S(=O)(=O)c2cc(C(=O)Nc3cc(F)c(F)c(F)c3)ccc2F)CC1 [SP-O-7, 3-((4-(2-(2-Aminoethoxy)acetamido)piperidin-1-yl)sulfonyl)-4-fluoro-N-(3,4,5-trifluorophenyl)benzamide] |  |  |  | HBC degradation (Western blot) ([3]; 20 μmol/L, 24 h): unable to induce degradation of HBC |
